Measurements published in ChEMBL document CHEMBL2169776, “Antimicrobial activity of peptidomimetics against multidrug-resistant Escherichia coli: a comparative study of different backbones” (J Med Chem, 2012).
Converted amounts (≈) assume the structure as drawn.

Experiments:
Escherichia coli [1] = assay: Antibacterial activity against multidrug resistant NDM-1 producing Escherichia coli isolate after 16 to 20 hrs by broth microdilution assay; assay type: functional
Klebsiella pneumoniae [2] = assay: Antibacterial activity against multidrug resistant NDM-1 producing Klebsiella pneumoniae isolate after 16 to 20 hrs by broth microdilution assay; assay type: functional
Escherichia coli [3] = assay: Antibacterial activity against Escherichia coli ATCC 25922 after 16 to 20 hrs by broth microdilution assay; assay type: functional
Escherichia coli [4] = assay: Antibacterial activity against multidrug resistant ESBL producing Escherichia coli isolate after 16 to 20 hrs by broth microdilution assay; assay type: functional
Klebsiella pneumoniae [5] = assay: Antibacterial activity against multidrug resistant KPC producing Klebsiella pneumoniae isolate after 16 to 20 hrs by broth microdilution assay; assay type: functional
HeLa = assay: Cytotoxicity against human HeLa cells assessed as growth inhibition after 1 hr; assay type: cell-based
How it was run: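 HeLa cells seeded at 9000 per well, cultured 24 h; at 80−100% confluency washed with HBSS and exposed 1 h (37 °C, 50 rpm) to 2-fold serial dilutions in EMEM. After washing, MTS/PMS (240/2.4 μg/mL) in HBSS added for 1.5 h; formazan read at 492 nm. 0.2% SDS = 0%, EMEM alone = 100%. Test range 1−128 or 8−1024 μM; IC50 reported.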

[6] = Proteolytic stability of compound in presence of Pronase by reverse phase HPLC analysis; assay type: ADME
How it was run: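 Oligomer (2 mg/mL solution, 250 μL) incubated with Pronase (1.0 mg/mL solution, 50 μL) in 10 mM Tris pH 7.5 (1.2 mL); enzyme activity first confirmed on Nα-benzoyl arginine. Degradation followed by analytical reverse-phase HPLC (10−60% B) at 6, 12, 18 and 50 h; degradation product identified by HRMS.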

Escherichia coli [7] = assay: Antibacterial activity against multidrug resistant Amp-C producing Escherichia coli isolate after 16 to 20 hrs by broth microdilution assay; assay type: functional
Staphylococcus aureus = assay: Antibacterial activity against methicillin-resistant Staphylococcus aureus isolate after 16 to 20 hrs by broth microdilution assay; assay type: functional
[8] = Hemolytic activity against human RBCs after 1 hr by spectrophotometry; assay type: ADME, cell-based; details: erythrocyte
How it was run: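 Freshly drawn human erythrocytes washed in TBS (pH 7.2, 10 mM Tris, 150 mM NaCl), 1% v/v suspension mixed with 2-fold serial dilutions (1−128 μM) in water; 1 h at 37 °C. After pelleting, supernatant diluted 1:1 with water and hemoglobin read at OD 405 nm. Melittin (400 μg/mL) = 100%, TBS = 0%. Value is the lowest concentration giving ≥10% lysis.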

[9] = Therapeutic index, ratio of HC10 for human erythrocyte cells to MIC for multidrug resistant bacterial strains; details: read-out: TI
How it was run: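 TI = hemolytic activity divided by median of MIC values. Hemolysis: washed fresh human RBCs (1% v/v in TBS, pH 7.2) with 2-fold oligomer dilutions (1–128 μM), 37 °C, 1 h; supernatant OD 405 nm; melittin 400 μg/mL = 100%, TBS = 0%. HA = concentration giving ≥10% lysis. MICs by broth microdilution, 35 °C, 16–20 h.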

SMILES	MIC (Escherichia coli [1])	MIC (Klebsiella pneumoniae [2])	MIC (Escherichia coli [3])	MIC (Escherichia coli [4])	MIC (Klebsiella pneumoniae [5])	IC50 (HeLa)	Stability [6]	MIC (Escherichia coli [7])	MIC (Staphylococcus aureus)	HC10 [8]	selectivity ratio [9]
CC(=O)N(CCCCN)CCC(=O)N[C@@H](Cc1ccccc1)C(=O)N(CCCCN)CCC(=O)N[C@@H](Cc1ccccc1)C(=O)N(CCCCN)CCC(=O)N[C@@H](Cc1ccccc1)C(=O)N(CCCCN)CCC(=O)N[C@@H](Cc1ccccc1)C(=O)N(CCCCN)CCC(=O)N[C@@H](Cc1ccccc1)C(=O)N(CCCCN)CCC(=O)N[C@@H](Cc1ccccc1)C(=O)N(CCCCN)CCC(=O)N[C@@H](Cc1ccccc1)C(=O)N(CCCCN)CCC(=O)N[C@@H](Cc1ccccc1)C(N)=O	2 µM (≈ 4.75 µg/mL)	256 µM (≈ 608 µg/mL)	8 µM (≈ 19 µg/mL)	16 µM (≈ 38 µg/mL)	64 µM (≈ 152 µg/mL)	62.6 µM	Stable	16 µM (≈ 38 µg/mL)	256 µM (≈ 608 µg/mL)	> 128 µM	> 11
CC(=O)N[C@@H](CCCCN)C(=O)N[C@H](CC(=O)N[C@@H](CCCCN)C(=O)N[C@H](CC(=O)N[C@@H](CCCCN)C(=O)N[C@H](CC(=O)N[C@@H](CCCCN)C(=O)N[C@H](CC(=O)N[C@@H](CCCCN)C(=O)N[C@H](CC(=O)N[C@@H](CCCCN)C(=O)N[C@H](CC(=O)N[C@@H](CCCCN)C(=O)N[C@H](CC(=O)N[C@@H](CCCCN)C(=O)N[C@H](CC(N)=O)Cc1ccccc1)Cc1ccccc1)Cc1ccccc1)Cc1ccccc1)Cc1ccccc1)Cc1ccccc1)Cc1ccccc1)Cc1ccccc1	64 µM (≈ 152 µg/mL)	128 µM (≈ 304 µg/mL)	64 µM (≈ 152 µg/mL)	32 µM (≈ 76 µg/mL)	128 µM (≈ 304 µg/mL)	31.1 µM	Stable	32 µM (≈ 76 µg/mL)	32 µM (≈ 76 µg/mL)	64 µM	1
